Source: ChEMBL document CHEMBL4680104, “Structure-Based Optimization of Small-Molecule Inhibitors for the β-Catenin/B-Cell Lymphoma 9 Protein-Protein Interaction” (J Med Chem, 2018)

Tests used:
MDA-MB-231 = assay: Cytotoxicity in human MDA-MB-231 cells assessed as reduction in cell viability incubated for 72 hrs by MTS assay; type: functional, cell-based; conditions: MDA-MB-231, 72 h
In short: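 Triple-negative breast cancer line seeded at 5 × 10^3 cells/well, held overnight at 37 °C, then exposed to inhibitor over a concentration range for 72 h. Viability read out with a fresh 1:19 mix of PMS (0.92 mg/mL) and MTS (2 mg/mL), incubated 3 h at 37 °C, A490 measured.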

A549 = assay: Cytotoxicity in human A549 cells assessed as reduction in cell viability incubated for 72 hrs by MTS assay; type: functional, cell-based; conditions: A549, 72 h
In short: (§1)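 Cells seeded at 5 × 10^3 cells/well, kept overnight at 37 °C, then exposed to inhibitors at various concentrations for 72 h. Viability read with a freshly mixed PMS (0.92 mg/mL) : MTS (2 mg/mL) reagent at 1:19, incubated 3 h at 37 °C, A490 measured. […] Triplicate; mean ± SD.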

[1] = target: T1, beta-catenin-B-cell lymphoma 9 protein complex (Homo sapiens, UniProt P35222); assay: Inhibition of protein interaction between C-terminal 6x-histidine tagged full-length beta-catenin (1 to 781 residues) (unknown origin)/N-terminal biotinylated human BCL9 ( 350 to 375 residues) incubated for 1 hr by Alpha-screen competitive inhibition assay; type: protein-complex assay
T1 sequence (P35222 whole entry): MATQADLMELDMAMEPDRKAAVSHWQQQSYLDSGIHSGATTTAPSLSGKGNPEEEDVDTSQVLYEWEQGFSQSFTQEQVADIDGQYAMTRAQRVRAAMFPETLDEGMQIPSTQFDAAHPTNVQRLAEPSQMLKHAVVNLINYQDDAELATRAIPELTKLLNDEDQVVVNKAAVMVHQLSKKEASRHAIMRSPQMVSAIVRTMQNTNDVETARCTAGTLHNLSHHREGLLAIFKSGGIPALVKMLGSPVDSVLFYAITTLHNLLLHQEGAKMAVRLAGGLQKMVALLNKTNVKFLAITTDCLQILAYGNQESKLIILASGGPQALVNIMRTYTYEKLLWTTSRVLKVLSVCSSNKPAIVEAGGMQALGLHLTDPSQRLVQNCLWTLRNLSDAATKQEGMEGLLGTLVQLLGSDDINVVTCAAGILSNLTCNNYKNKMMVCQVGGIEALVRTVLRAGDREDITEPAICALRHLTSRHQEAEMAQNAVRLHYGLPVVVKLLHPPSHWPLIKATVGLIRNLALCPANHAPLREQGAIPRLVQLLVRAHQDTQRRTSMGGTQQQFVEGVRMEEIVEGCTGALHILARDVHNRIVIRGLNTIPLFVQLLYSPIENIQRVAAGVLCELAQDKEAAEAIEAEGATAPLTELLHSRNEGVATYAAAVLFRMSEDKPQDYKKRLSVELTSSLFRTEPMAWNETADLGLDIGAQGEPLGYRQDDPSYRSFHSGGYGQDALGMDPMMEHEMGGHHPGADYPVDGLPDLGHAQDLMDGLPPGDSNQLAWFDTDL
T1 sequence (O00512 whole entry): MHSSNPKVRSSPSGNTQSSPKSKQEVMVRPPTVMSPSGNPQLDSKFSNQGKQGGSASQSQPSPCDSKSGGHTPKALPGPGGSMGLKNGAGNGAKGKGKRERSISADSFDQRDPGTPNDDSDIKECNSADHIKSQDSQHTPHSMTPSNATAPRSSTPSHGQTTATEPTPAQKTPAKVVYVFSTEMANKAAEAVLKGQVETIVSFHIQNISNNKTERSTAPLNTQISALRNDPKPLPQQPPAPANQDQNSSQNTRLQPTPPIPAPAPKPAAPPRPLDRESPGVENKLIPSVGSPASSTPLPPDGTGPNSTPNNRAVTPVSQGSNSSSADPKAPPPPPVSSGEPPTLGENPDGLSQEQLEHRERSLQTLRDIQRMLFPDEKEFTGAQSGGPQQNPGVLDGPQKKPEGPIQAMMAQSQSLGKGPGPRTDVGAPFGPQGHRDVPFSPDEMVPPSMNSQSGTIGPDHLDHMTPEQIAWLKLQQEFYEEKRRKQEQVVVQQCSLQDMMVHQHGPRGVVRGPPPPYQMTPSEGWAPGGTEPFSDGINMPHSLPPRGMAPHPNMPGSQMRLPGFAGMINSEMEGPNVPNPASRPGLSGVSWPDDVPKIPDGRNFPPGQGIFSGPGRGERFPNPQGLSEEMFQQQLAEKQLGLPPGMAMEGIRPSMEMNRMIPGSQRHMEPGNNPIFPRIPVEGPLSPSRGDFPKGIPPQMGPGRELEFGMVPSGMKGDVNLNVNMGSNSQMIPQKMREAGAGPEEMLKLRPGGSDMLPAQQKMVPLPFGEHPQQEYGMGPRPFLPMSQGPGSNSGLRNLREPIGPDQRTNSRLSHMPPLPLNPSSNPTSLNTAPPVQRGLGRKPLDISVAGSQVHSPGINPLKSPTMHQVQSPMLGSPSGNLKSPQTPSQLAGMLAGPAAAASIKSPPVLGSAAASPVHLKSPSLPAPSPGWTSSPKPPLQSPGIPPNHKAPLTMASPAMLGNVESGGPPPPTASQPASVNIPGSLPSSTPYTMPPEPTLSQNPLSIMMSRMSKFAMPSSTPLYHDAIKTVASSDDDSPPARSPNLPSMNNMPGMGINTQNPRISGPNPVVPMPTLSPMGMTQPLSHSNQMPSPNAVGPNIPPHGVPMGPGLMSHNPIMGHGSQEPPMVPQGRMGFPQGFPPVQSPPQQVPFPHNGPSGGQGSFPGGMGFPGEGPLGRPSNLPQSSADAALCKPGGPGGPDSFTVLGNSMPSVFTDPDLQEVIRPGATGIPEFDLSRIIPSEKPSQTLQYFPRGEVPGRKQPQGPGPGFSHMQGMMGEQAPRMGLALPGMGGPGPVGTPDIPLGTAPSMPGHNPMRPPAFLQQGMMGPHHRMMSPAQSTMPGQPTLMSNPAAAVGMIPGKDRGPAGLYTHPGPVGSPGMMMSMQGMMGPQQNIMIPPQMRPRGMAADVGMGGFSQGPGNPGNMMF
In short: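 Full-length β-catenin (residues 1–781) with a C-terminal His6 tag was expressed in E. coli BL21(DE3) after IPTG induction at 20 °C. It was purified by Ni-NTA, anion-exchange and size-exclusion chromatography. For the assay, 40 nM β-catenin was preincubated for 30 min at 4 °C with 5 nM biotinylated BCL9 or 10 nM biotinylated E-cadherin. Inhibitor was then added for 1 h at 4 °C, followed by 10 μg/mL donor and acceptor beads for 1 h at 4 °C. IC50 was obtained by nonlinear fit and converted to Ki by the Nikolovska-Coleska method. Triplicate, mean ± SD.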

[2] = target: T1, beta-catenin-B-cell lymphoma 9 protein complex; assay: Inhibition of protein interaction between beta-catenin (unknown origin)/BCL9 in human SW480 cells transfected with beta-catenin assessed as reduction in Wnt/beta-catenin transactivation incubated for 24 hrs by Wnt-responsive TOP-Flash luciferase reporter assay; type: cell-based
HCT-116 = assay: Cytotoxicity in human HCT-116 cells assessed as reduction in cell viability incubated for 72 hrs by MTS assay; type: functional, cell-based; conditions: HCT-116, 72 h; in short: as §1

Ki [1] | IC50 [2] | SMILES | IC50 (MDA-MB-231) | IC50 (A549) | IC50 (HCT-116)
3.5 µM | 2 µM | Cc1cc(F)ccc1-c1cc(NC(=O)c2ccc(O[C@H]3CCNC3)c(-c3ccc(F)c(F)c3)c2)ccc1O[C@H]1CCNC1.Cl.Cl | 4.1 µM | 10 µM | 5.6 µM
1.3 µM | 12 µM | Cl.Cl.O=C(Nc1ccc(O[C@H]2CCNC2)c(-c2ccc(F)cc2)c1)c1ccc(O[C@H]2CCNC2)c(-c2ccc3cc(F)ccc3c2)c1 | 2.1 µM | 3.7 µM | 5.6 µM
8.7 µM | 5.9 µM | Cl.Cl.O=C(Nc1ccc(O[C@H]2CCNC2)c(-c2ccc(F)cc2)c1)c1cnc(O[C@H]2CCNC2)c(-c2ccc(F)c(F)c2)c1 | 3.6 µM | 26 µM | 8.7 µM
1.3 µM | 1.2 µM | Cl.Cl.O=C(Nc1ccc(O[C@H]2CCNC2)c(-c2ccc(F)cc2)c1)c1ccc(O[C@H]2CCNC2)c(-c2ccc3ccsc3c2)c1 | 2.8 µM | 9.4 µM | 7.5 µM
4.2 µM | 10 µM | Cl.Cl.O=C(Nc1ccc(O[C@H]2CCNC2)c(-c2ccc(F)cc2)c1)c1ccc(O[C@H]2CCNC2)c(C2CCC(C(F)(F)F)CC2)c1 (stereo partly specified) | 2.3 µM | 4.8 µM | 5.6 µM

SMILES | Ki [1] | IC50 [2] | IC50 (MDA-MB-231) | IC50 (A549) | IC50 (HCT-116)
Cl.Cl.O=C(Nc1ccc(O[C@H]2CCNC2)c(-c2ccc(F)cc2)c1)c1ccc(O[C@H]2CCNC2)c(-c2ccc(F)c(F)c2)c1 | 2.1 µM | 2.9 µM |  |  | 
Cl.Cl.O=C(Nc1ccc(O[C@@H]2CCNC2)c(-c2cccc(-c3nn[nH]n3)c2)c1)c1ccc(O[C@H]2CCNC2)c(-c2ccc(F)c(F)c2)c1 |  | 25 µM | 73 µM | > 400 µM | 55 µM
